Measurements pooled from the literature.
Converted amounts (≈) assume the structure as drawn.

| Structure (SMILES) | tested on | assay | test system | setting | quantity | result |
| --- | --- | --- | --- | --- | --- | --- |
| CC(=O)c1cccc(NC(=O)C(=O)[C@H](CC(C)C)NC(=O)[C@H](CC(C)C)NC(=O)[C@H](CC(C)C)NC(=O)OCc2ccccc2)c1 | RPMI-8226 | cell growth or viability, MTS |  | 72 h | IC50 | 48.7 nM |
| CC1=CC(=O)[C@H]2O[C@]1(C)O[C@H]([C@H](C)/C=C(C)/C=C/C(O)=C1/C(=O)CNC1=O)[C@H]2C | Bacillus cereus | microbial growth |  |  | MIC | 25 µM |
| CS(=O)(=O)c1ccc([C@@H](O)[C@@H](CF)NC(=O)C(Cl)Cl)cc1 | Salmonella enterica | microbial growth | CHOLERAESUIS | 20 h, pH 5.5 | MIC | 4 µg/mL |
| C[C@H]1O[C@@H](O[C@H]2[C@@H](O)C[C@H](O[C@H]3[C@@H](O)C[C@H](O[C@H]4CC[C@@]5(C)[C@H](CC[C@@H]6[C@@H]5C[C@@H](O)[C@]5(C)[C@@H](C7=CC(=O)OC7)CC[C@]65O)C4)O[C@@H]3C)O[C@@H]2C)C[C@H](O)[C@@H]1O | ReNcell VM | cell growth or viability |  | 24 h | IC50 | ~560 nM |
| CO/N=C(\C(=O)N[C@@H]1C(=O)N2C(C(=O)O)=C(CSc3nc(=O)c(=O)[nH]n3C)CS[C@H]12)c1csc(N)n1 | Salmonella enterica | microbial growth | CHOLERAESUIS | 20 h, pH 7.2 | MIC | 0.0625 µg/mL |
| NC[C@H]1O[C@H](O[C@H]2[C@H](O)[C@@H](O[C@H]3O[C@H](CO)[C@@H](O)[C@H](N)[C@H]3O)[C@H](N)C[C@@H]2N)[C@H](N)C[C@@H]1O | Bacillus cereus | microbial growth | ATCC11778 |  | MIC | 18.8 µg/mL |
| COc1ccc(C[C@H](NC(=O)[C@H](C)NC(=O)CN2CCOCC2)C(=O)N[C@@H](Cc2ccccc2)C(=O)[C@@]2(C)CO2)cc1 | RPMI-8226 | cell growth or viability, MTS |  | 72 h | IC50 | 213 nM |
| CC1=NN(CNC(=O)c2ccccc2)C(=O)C1=NNn1c(-c2ccccc2)nc2ccccc2c1=O | Salmonella enterica | microbial growth, broth dilution | PARATYPHI | 24 h | MIC | 51.9 µM |
| O=c1[nH]cc(F)c(=O)[nH]1 | Shigella dysenteriae | microbial growth, broth dilution |  | 24 h | MIC | 4 µg/mL |
| CCn1cc(C(=O)O)c(=O)c2ccc(C)nc21 | Salmonella enterica | microbial growth | CHOLERAESUIS | 20 h, pH 5.5 | MIC | 1 µg/mL |
| Cc1cc(Cc2ccccc2)n(O)c(=O)c1 | Cryptococcus gattii | microbial growth |  |  | MIC80 | 1.7 µM (≈ 0.366 µg/mL) |
| O=c1c(O)c(-c2ccc(O)c(O)c2)oc2cc(O)cc(O)c12 | Salmonella enterica | microbial growth | TYPHI |  | IC50 | 80100 nM |
| Cc1cc(NS(=O)(=O)c2ccc(N)cc2)no1 | Salmonella enterica | microbial growth | CHOLERAESUIS | 20 h, pH 7.2 | MIC | 2050 µg/mL |
| CCCCCCCCCCCC(=O)OC[C@H]1O[C@@H](n2cc(C)c(=O)[nH]c2=O)C[C@@H]1OC(=O)c1ccc(C(C)(C)C)cc1 | Bacillus cereus | microbial killing, broth dilution |  |  | MBC | 8 µg/mL (≈ 13.7 µM) |
| CCC1(c2ccc(N)cc2)CCC(=O)NC1=O (centres unmarked) | IOSE-144 | cell growth or viability, CCK-8 |  | 48 h | IC50 | > 50000 nM |
| O=C1NN=C(N=Cc2ccc(O)c(O)c2)C1=NNn1c(-c2ccccc2)nc2ccccc2c1=O | Salmonella enterica | microbial growth, broth dilution | PARATYPHI | 24 h | MIC | 53.5 µM |
| COc1ccccc1Cc1cc(C)cc(=O)n1O | Cryptococcus gattii | microbial growth |  |  | MIC80 | 1.5 µM (≈ 0.368 µg/mL) |
| CC(C)C[C@H](NC(=O)[C@H](Cc1c[nH]c2ccccc12)NC(=O)[C@H](C)NC(=O)OCc1ccccc1)C(=O)C(=O)Nc1ccccc1 | RPMI-8226 | cell growth or viability, MTS |  | 72 h | IC50 | 760 nM |
| COc1ccc(Cc2cc(C)cc(=O)n2O)cc1 | Cryptococcus gattii | microbial growth |  |  | MIC80 | 2.3 µM (≈ 0.564 µg/mL) |
| COc1cc(Cc2cnc(N)nc2N)cc(OC)c1OC | Shigella dysenteriae | microbial growth, broth dilution |  | 24 h | MIC | 16 µg/mL |
| CC1=CC[C@H]2O[C@]1(C)O[C@H]([C@H](C)/C=C(C)/C=C/C(O)=C1/C(=O)CNC1=O)[C@H]2C | Bacillus cereus | microbial growth |  |  | MIC | 3.13 µM |
| COc1cccc(Cc2cc(C)cc(=O)n2O)c1 | Cryptococcus gattii | microbial growth |  |  | MIC80 | 2.3 µM (≈ 0.564 µg/mL) |
| CCCCCCCCCCCC(=O)OC[C@H]1O[C@@H](n2cc(C)c(=O)[nH]c2=O)C[C@@H]1O | Bacillus cereus | microbial growth, broth dilution |  |  | MIC | 4 µg/mL |
